# Assay results taken from ChEMBL document CHEMBL1121700, “Antiinflammatory 5,6-dihydro-11-oxodibenz[b,e]azepine-3-acetic acids” (1981).
# Columns and labels:
# Assay type in all cases: functional
# [1] = system: Rattus norvegicus; test: Antiinflammatory activity relative to phenyl butazone as 1 in rat carrageenan paw edema assay
# How it was run: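 Female rats, 80–90 g, six per dose group, at least four dose levels. Test agent given orally 1 h before carrageenan injection into one hind paw, in vehicle of 0.9% NaCl, 0.5% Na carboxymethylcellulose, 0.4% polysorbate 80, 0.9% benzyl alcohol, 97.3% water. Rats killed 4 h after dosing and both hind paws weighed. Potency relative to phenylbutazone from dose-response of % weight increase of treated over untreated paw, by analysis of variance.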
# [2] = organism: Mus musculus; test: Analgesic activity relative to aspirin as 1 in 8 mice phenylquinone writhing assay
# How it was run: (§1)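 Male mice, 18–20 g, dosed orally with test agent in aqueous vehicle (0.9% NaCl, 0.5% Na carboxymethylcellulose, 0.4% polysorbate 80, 0.9% benzyl alcohol, 97.3% water) 20 min before intraperitoneal phenylquinone. Writhing observed over the following 10 min. Potency relative to aspirin taken from dose-response plots by analysis of variance.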
# [3] = organism: Mus musculus; test: Analgesic activity relative to aspirin as 1 in 24 mice phenylquinone writhing assay; how it was run: as §1
# [4] = organism: Mus musculus; test: Analgesic activity relative to aspirin as 1 in 32 mice phenylquinone writhing assay; how it was run: as §1
# [5] = organism: Mus musculus; test: Analgesic activity relative to aspirin as 1 in 16 mice phenylquinone writhing assay; how it was run: as §1
Compound,Relative activity [1],Relative activity [2],Relative activity [3],Relative activity [4],Relative activity [5]
O=C(O)Cc1ccc2c(c1)NCc1ccccc1C2=O,29,<0.7,–,–,–
CC(C(=O)O)c1ccc2c(c1)N(C)Cc1ccccc1C2=O (centres undefined),11,–,1,–,–
CN1Cc2ccccc2C(=O)c2ccc(CC(=O)O)cc21,7,–,–,<0.2,–
COc1ccc2c(c1)CNc1cc(CC(=O)O)ccc1C2=O,<0.1,<0.2,–,–,–
CC(=O)N1Cc2ccccc2C(=O)c2ccc(CC(=O)O)cc21,<0.3,<0.2,–,–,–
COc1ccc2c(c1)CN(C)c1cc(CC(=O)O)ccc1C2=O,6.7,–,–,–,<0.5
CCN1Cc2ccccc2C(=O)c2ccc(CC(=O)O)cc21,2.3,–,–,–,<0.2
